Test results: paper PMC12410913 (Small (Weinheim an Der Bergstrasse, Germany), 2025)
“Also recorded” adds a separate entry of the source.

What was measured:
S. aureus ATCC 29 737 = assay: Field-emission SEM of nanonet morphology; format: cell-based; settings: 40 µM peptide (100 µM E-E13 ASYM), 2 h, MHB, 37 °C
Procedure, shortened: (§1)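 Mid‑log bacteria were diluted in MHB to OD600 0.07, then given test peptide and shaken at 120 rpm. They were pelleted at 6000 g for 6 min, PBS‑washed three times, and fixed overnight at 4 °C in 2.5% glutaraldehyde. Cells were adhered to poly‑L‑lysine coverslips, post‑fixed with 1% OsO4 for 30 min, ethanol‑dehydrated and gold‑coated. Imaging was at 15 000×, with ≥3 fields per sample. Coverage and extensiveness were scored high/moderate/low.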

E. coli ATCC 25 922 = assay: Field-emission SEM of nanonet morphology; format: cell-based; settings: 40 µM peptide (100 µM E-E13 ASYM), 2 h, MHB, 37 °C
Procedure, shortened: as §1

[1] = K114 fluorescence fibrillation assay in PBS alone; format: physicochemical; settings: 20 µM peptide, 1× PBS pH 7.4, 37 °C, 30 minutes
Procedure, shortened: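 K114 was dissolved in DMSO at 10 mM and diluted to 250 µM in water. It was mixed at once with test peptide in 1× PBS pH 7.4 without LPS or LTA and shaken at 120 rpm. Fluorescence was read at ex 360/em 550 nm at 0.5, 1.0 and 2.0 h. Fibrillation was judged by signal above a non‑fibrillating control peptide.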

BODIPY-Cadaverine = format: binding, E. coli O111:B4 (LPS), S. aureus (LTA); settings: LPS/LTA-BC complexes in 1× PBS pH 7.4, 37 °C, 30 minutes
Procedure, shortened: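 LPS (E. coli O111:B4) or LTA (S. aureus) at 50 µg mL−1 was premixed with 5 µM BODIPY‑cadaverine in 1× PBS pH 7.4 for 30 min at room temperature in the dark. The premix was added 1:1 to two‑fold serial peptide dilutions in PBS, with polymyxin B as control, and shaken at 120 rpm. Fluorescence was read at ex 580/em 620 nm. Occupancy factor and % BC displaced came from sample fluorescence scaled between highest and lowest signals.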

[2] = K114 fluorescence fibrillation assay with LPS or LTA; format: physicochemical, E. coli O111:B4 (LPS), S. aureus (LTA); settings: 20 µM peptide, 37 °C
Procedure, shortened: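 A 10 mM DMSO stock of K114 was diluted to 250 µM in water and mixed at once with test peptide plus LPS (E. coli O111:B4) or LTA (S. aureus), with shaking at 120 rpm. K114 fluorescence (ex 360/em 550 nm) was read at 0.5, 1 and 2 h. Results were given as % increase in signal, with a non‑fibrillating control peptide as baseline. Three repeats, mean ± SE.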

Sequence	Nanonet morphology (surface coverage, extensiveness) on S. aureus (S. aureus ATCC 29 737)	Nanonet morphology (surface coverage, extensiveness) on E. coli (E. coli ATCC 25 922)	Fibrillation (K114 fluorescence) in PBS alone [1]	Binding to bacterial PAMPs (BC displaced from LPS or LTA) (BODIPY-Cadaverine)	Fibrillation (K114 fluorescence signal) in response to LPS ([2]; 5 µg mL−1 LPS)	Fibrillation (K114 fluorescence signal) upon LTA binding ([2]; 5 µg mL−1 LTA)
LKFRVKLTAKVRFKL [F‐F15]	extensive nanonets with moderate surface coverage	extensive nanonets with moderate surface coverage				
KLKLKLTAKLKLK [btt1‐3A13]	random aggregated structures	less extensive nanonets with low surface coverage				
LKFRFKLTAKFRFKL [diF‐F15]			spontaneously fibrillated in PBS; also recorded: significantly increased the K114 fluorescence signal, even in PBS alone			
KFRFKLTAKFRFK [diF‐F13]	formed nanonets similar to F‐F15 and BTT1‐3A	tighter interweaving of nanofibers on the surface of E. coli				
EVRIKLTAKIEVR [E‐E13 ^ASYM]	minimal membrane contact and low surface coverage	minimal membrane contact and low surface coverage		significantly reduced binding to bacterial PAMPs		
KFRVKLTAKVRFK [F‐F13]	slightly increased surface coverage on S. aureus but with less extensive nanonets	loosely trap E. coli with moderate surface coverage			lower fibrillation in response to LPS	higher in fibrillation upon LTA binding
